Reference: ChEMBL document CHEMBL6092204, “Synthesis of pyridyl pyrimidine hedgehog signaling pathway inhibitors and their antitumor activity in human pancreatic cancer” (Eur J Med Chem, 2024)

Tests used:
[1] = test system: BXPC-3; assay: Induction of apoptosis in human BXPC-3 cells assessed as necrotic cells at 2.5 uM incubated for 48 hrs by Annexin V-FITC/PI staining based flow cytometry (reference value: 0.71 %); assay type: functional
[2] = test system: BXPC-3; assay: Induction of apoptosis in human BXPC-3 cells assessed as viable cells at 2.5 uM incubated for 48 hrs by Annexin V-FITC/PI staining based flow cytometry (reference value: 91.5 %); assay type: functional; details: read-out: Activity
[3] = test system: BXPC-3; assay: Induction of apoptosis in human BXPC-3 cells assessed as necrotic cells at 5 uM incubated for 48 hrs by Annexin V-FITC/PI staining based flow cytometry (reference value: 0.71 %); assay type: functional
[4] = Toxicity in BALB/c nude mouse xenografted with human BxPC-3 cells assessed as necrosis in kidneys at 5 to 15 mg/kg, ip qd for 21 days by H and E staining based analysis; details: in vivo, 504 h
[5] = test system: PANC-1; assay: Induction of cell cycle arrest in human PANC-1 cells assessed as accumulation at G1 phase at 10 uM incubated for 48 hrs by PI/RNase staining based flow cytometry (reference value: 82.0 %); assay type: functional
[6] = test system: BXPC-3; assay: Inhibition of Hh signaling pathway in human BXPC-3 cells assessed as reduction in Gli1 mRNA level incubated for 48 hrs by qRT-PCR analysis; assay type: cell-based; details: dose 2.5-10 µM
Procedure, shortened: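 Total RNA was extracted by column kit after 48 h treatment and checked spectrophotometrically. Gli1 and Ptch1 transcripts were quantified by real-time RT-qPCR with GAPDH as internal control. Results are fold change relative to the untreated group; three separate experiments.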

[7] = Toxicity in BALB/c nude mouse xenografted with human BxPC-3 cells assessed as necrosis in lung at 5 to 15 mg/kg, ip qd for 21 days by H and E staining based analysis; details: in vivo, 504 h
[8] = test system: BXPC-3; assay: Induction of apoptosis in human BXPC-3 cells assessed as late apoptotic cells at 5 uM incubated for 48 hrs by Annexin V-FITC/PI staining based flow cytometry (reference value: 6.72 %); assay type: functional
[9] = Toxicity in BALB/c nude mouse xenografted with human BxPC-3 cells assessed as tissue fibrosis in lung at 5 to 15 mg/kg, ip qd for 21 days by H and E staining based analysis; details: in vivo, 504 h
[10] = test system: PANC-1; assay: Induction of apoptosis in human PANC-1 cells assessed as viable cells at 5 uM incubated for 48 hrs by Annexin V-FITC/PI staining based flow cytometry (reference value: 93.2 %); assay type: functional; details: read-out: Activity
[11] = test system: PANC-1; assay: Inhibition of cell migration in human PANC-1 cells incubated for 48 hrs by crystal violet staining based transwell assay; assay type: functional; details: dose 2.5-10 µM
Procedure, shortened: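 Cells at 1.5×10^5 cells/mL in serum-free medium containing drug were added to the upper Transwell chamber (200 μL), with medium containing 10% FBS below. After 48 h, non-migrated cells were swabbed off. Inserts were fixed in 4% paraformaldehyde for 15-20 min and stained with 0.5% crystal violet. Cells were counted in four random fields at 100×; n = 3.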

[12] = test system: PANC-1; assay: Induction of apoptosis in human PANC-1 cells assessed as early apoptotic cells at 5 uM incubated for 48 hrs by Annexin V-FITC/PI staining based flow cytometry (reference value: 1.88 %); assay type: functional
[13] = test system: PANC-1; assay: Induction of cell cycle arrest in human PANC-1 cells assessed as accumulation at G2 phase at 5 uM incubated for 48 hrs by PI/RNase staining based flow cytometry (reference value: 5.83 %); assay type: functional
[14] = test system: PANC-1; assay: Induction of apoptosis in human PANC-1 cells assessed as viable cells at 10 uM incubated for 48 hrs by Annexin V-FITC/PI staining based flow cytometry (reference value: 93.2 %); assay type: functional; details: read-out: Activity
[15] = test system: PANC-1; assay: Antiproliferative activity against human PANC-1 cells assessed as inhibition of cell viability incubated for 48 hrs by MTT assay; assay type: functional, cell-based; details: PANC-1, 48 h
Procedure, shortened: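 Cells in log phase were seeded at 8,000-10,000/well and allowed to adhere overnight at 37 °C, 5% CO2. Compound from DMSO stock, diluted in medium, was applied for 48 h; controls got drug-free medium, blanks held medium only. MTT (5 mg/mL stock) 4 h, formazan dissolved in DMSO, A490 read. Viability was blank-corrected against untreated cells; IC50 came from a fitted curve; three separate experiments.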

[16] = test system: BXPC-3; assay: Induction of cell cycle arrest in human BXPC-3 cells assessed as accumulation at S phase at 2.5 uM incubated for 48 hrs by PI/RNase staining based flow cytometry (reference value: 8.18 %); assay type: functional
[17] = test system: BxPC-3; assay: Antitumor activity aginst human BxPC-3 cells xenografted in BALB/c nude mouse assessed as decrease in tumor volume at 10 mg/kg, ip qd for 21 days relative to control; set-up: scale not given: the % may be the effect or the level left; details: time 21 day
[18] = test system: PANC-1; assay: Inhibition of cell migration in human PANC-1 cells incubated for 24 hrs by wound healing assay; assay type: functional, cell-based; details: dose 2.5-10 µM
Procedure, shortened: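 Monolayers at 80-90% confluence were scratched with a cross and washed three times with PBS. Eight fields were imaged at 0 h. Cells were then incubated with compound in medium containing 2% FBS, and the same fields were re-imaged at 24 h (100×). Closure % = (area 0 h − area 24 h)/area 0 h × 100; n = 3.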

[19] = Toxicity in BALB/c nude mouse xenografted with human BxPC-3 cells assessed as body weight loss at 5 to 15 mg/kg, ip qd for 21 days; details: in vivo, 504 h
[20] = test system: BxPC-3; assay: Antitumor activity aginst human BxPC-3 cells xenografted in BALB/c nude mouse assessed as decrease in tumor volume at 15 mg/kg, ip qd for 21 days relative to control; set-up: scale not given: the % may be the effect or the level left; details: time 21 day
[21] = Toxicity in BALB/c nude mouse xenografted with human BxPC-3 cells assessed as tissue fibrosis in kidneys at 5 to 15 mg/kg, ip qd for 21 days by H and E staining based analysis; details: in vivo, 504 h
[22] = test system: PANC-1; assay: Induction of apoptosis in human PANC-1 cells assessed as necrotic cells at 10 uM incubated for 48 hrs by Annexin V-FITC/PI staining based flow cytometry (reference value: 2.24 %); assay type: functional
[23] = test system: BXPC-3; assay: Induction of apoptosis in human BXPC-3 cells assessed as viable cells at 10 uM incubated for 48 hrs by Annexin V-FITC/PI staining based flow cytometry (reference value: 91.5 %); assay type: functional; details: read-out: Activity
[24] = test system: BxPC-3; assay: Antitumor activity aginst human BxPC-3 cells xenografted in BALB/c nude mouse assessed as decrease in tumor volume at 5 mg/kg, ip qd for 21 days relative to control; set-up: scale not given: the % may be the effect or the level left; details: time 21 day
[25] = Toxicity in BALB/c nude mouse xenografted with human BxPC-3 cells assessed as inflammatory infiltration in spleen at 5 to 15 mg/kg, ip qd for 21 days by H and E staining based analysis; details: in vivo, 504 h
[26] = test system: PANC-1; assay: Induction of apoptosis in human PANC-1 cells assessed as viable cells at 2.5 uM incubated for 48 hrs by Annexin V-FITC/PI staining based flow cytometry (reference value: 93.2 %); assay type: functional; details: read-out: Activity

CN(C)Cc1ccc(NC(=O)c2ccc(Nc3nccc(-c4cccnc4)n3)cc2)cc1
Activity [1]: 1.37%
viability at 2.5 µM [2]: 88.5%
Activity [3]: 1.02%
Activity [4]: Non-toxic
Activity [5]: 72.7%
inhibition [6]: Dose-dependent-effect
Activity [7]: Non-toxic
Activity [8]: 10.8%
Activity [9]: Non-toxic
viability at 5 µM [10]: 87.3%
inhibition [11]: Dose-dependent-effect
Activity [12]: 3.29%
Activity [13]: 8.15%
viability at 10 µM [14]: 71%
IC50 [15]: 4.2 µM
Activity [16]: 11.1%
Activity [17]: 80%
inhibition [18]: Dose-dependent-effect
Activity [19]: Non-toxic
Activity [20]: 82%
Activity [21]: Non-toxic
Activity [22]: 2.56%
viability at 10 µM [23]: 71.8%
Activity [24]: 73%
Activity [25]: Non-toxic
viability at 2.5 µM [26]: 90.7%
